These results are taken from article PMC4477344 (Diabetes, 2015).

Where no end group is shown, it is not given here.

The subject of one data set is Dpp4. The note with it: cited from earlier work.
Data set [1] deals with diet-induced obese (DIO) mice. As to the kind of experiment: GLP-1. Type of data set: in vivo, C57BL/6J male mice. The note with it: continuous infusion for up to 16 weeks. The method, boiled down: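 Mice were started on high-fat diet at 6–10 weeks of age and fed it for 7–22 weeks. At 13–28 weeks of age they were randomized by body weight and given osmotic minipumps delivering vehicle (0.154 mol/L NaCl/0.2% human serum albumin) or test compound at 50–70 nmol/kg/day for […]. Body weight was recorded weekly and food intake twice weekly. Fat and lean mass were measured by DXA at week 15. n = 6 per group.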

GLP-1(7-36)amide: the “time of cleavage in vivo by Dpp4 to GLP-1(9-36)amide” value in the data set with Dpp4 is 1 to 2 min.
As for LVKGR-NH2 [GLP-1(32-36)amide], in data set [1], the adverse effects entry is recorded as “No adverse effects”.
